Data from ChEMBL document CHEMBL1124427, “Studies on prodrugs. 11. Synthesis and antimicrobial activity of N-[(4-methyl-5-methylene-2-oxo-1,3-dioxolan-4-yl)oxy]norfloxacin ” (J Med Chem, 1989).
In brackets after ≈: the same amount, converted by molar mass.

Experiments:
Staphylococcus aureus [1] = experiment: Oral efficacy of compound after peroral administration on systemic infection by Staphylococcus aureus IID803; type: functional
Method in brief: (§1)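 Groups of five male ddY mice (20 ± 2 g) were given 0.5 mL of bacteria intraperitoneally at 10 or 100 times the 50% lethal dose. One hour after infection they were treated orally with compound suspended in 0.5% sodium (carboxymethyl)cellulose. Survival was scored at 1 week, and ED50 is given with 95% confidence limits.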

Pseudomonas aeruginosa [2] = experiment: Minimum inhibitory concentration tested against Pseudomonas aeruginosa E-2; type: functional
Method in brief: (§2)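 Agar dilution used serial 2-fold dilutions in Mueller-Hinton agar, with plate concentrations of 0.006–100 µg/mL and an inoculum of about 10^8 cfu/mL.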

Pseudomonas aeruginosa [3] = experiment: Oral efficacy of compound after peroral administration on systemic infection by Pseudomonas aeruginosa E-2; type: functional; method in brief: as §1
Escherichia coli [4] = experiment: Effective dose of compound against Escherichia coli KC-14 in mice after oral administration
Bacillus subtilis = experiment: Minimum inhibitory concentration tested against Bacillus subtilis ATCC 6633; type: functional; method in brief: as §2
Klebsiella pneumoniae = experiment: Minimum inhibitory concentration tested against Klebsiella pneumoniae PC1602; type: functional; method in brief: as §2
Escherichia coli [5] = experiment: (§3) Minimum inhibitory concentration tested against Escherichia coli KC-14; type: functional; method in brief: as §2
[6] = Lethal dose of compound after peroral administration in rats; type: toxicity, organism-based; settings: rat, in vivo, po
Method in brief: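 Each compound was given orally as a suspension in 0.5% CMC. Deaths were counted over 1 week, and LD50 was calculated by the method of Weil.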

Proteus vulgaris = experiment: Minimum inhibitory concentration tested against Proteus vulgaris OX-19; type: functional; method in brief: as §2
Staphylococcus aureus [7] = experiment: Minimum inhibitory concentration tested against Staphylococcus aureus FDA207PJC-1; type: functional; method in brief: as §2
Escherichia coli [8] = experiment: Oral efficacy of compound after peroral administration on systemic infection by Escherichia coli KC-14 in rat; type: functional
[9] = Area under curve value of compound per hour after oral administration; type: ADME
Method in brief: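 Mice were dosed orally at the equivalent of 50 mg/kg NFLX, suspended in 0.5% sodium (carboxymethyl)cellulose. They were killed by bleeding at 0.25, 0.5, 1.0, 2.0, 3.0 and 4.0 h. Serum NFLX was measured by HPLC with UV detection at 280 nm, and AUC was expressed in µg/mL per h.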

Serratia marcescens = experiment: Minimum inhibitory concentration tested against Serratia marcescens LAM 1184; type: functional; method in brief: as §2
Escherichia coli [10] = experiment: Oral efficacy of compound after peroral administration on systemic infection by Escherichia coli KC-14; type: functional; method in brief: as §1
Escherichia coli [11] = experiment: Effective dose of compound against Escherichia coli KC-14 in mice after oral administration; remark: listed apart in the source
Escherichia coli [12] = experiment: as §3; type: functional; remark: listed apart in the source
Method in brief: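 MIC by serial 2-fold agar dilution on Mueller-Hinton agar, with an inoculum of about 10^8 cfu/mL and plate concentrations of 0.006–100 μg/mL.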

Structure (SMILES) | ED50 (Staphylococcus aureus [1]) [mg/kg] | MIC (Pseudomonas aeruginosa [2]) [µg/mL] | ED50 (Pseudomonas aeruginosa [3]) [mg/kg] | ED50 (Escherichia coli [4]) [mg/kg] | MIC (Bacillus subtilis) [µg/mL] | MIC (Klebsiella pneumoniae) [µg/mL] | MIC (Escherichia coli [5]) [µg/mL] | LD50 [6] [mg/kg] | MIC (Proteus vulgaris) [µg/mL] | MIC (Staphylococcus aureus [7]) [µg/mL] | ED50 (Escherichia coli [8]) [mg/kg] | AUC [9] [ng·h/mL] | MIC (Serratia marcescens) [µg/mL] | ED50 (Escherichia coli [10]) [mg/kg] | ED50 (Escherichia coli [11]) [mg/kg] | MIC (Escherichia coli [12]) [µg/mL]
C=C1OC(=O)OC1(C)ON1CCN(c2cc3c(cc2F)c(=O)c(C(=O)O)cn3CC)CC1 (stereo not given) | 70.7 | 6.25 (≈ 14 µM) | 17.7 | 1.31 | 0.19 (≈ 0.425 µM) | 0.1 (≈ 0.224 µM) | 1.56 (≈ 3.49 µM) | > 4000 | 0.05 (≈ 0.112 µM) | 0.78 (≈ 1.74 µM) | 2.68 | 5400 | 3.12 (≈ 6.97 µM) | 1.31 | – | –
CCn1cc(C(=O)O)c(=O)c2cc(F)c(N3CCNCC3)cc21 [NORFLOXACIN] | – | 0.39 (≈ 1.22 µM) | 77.1 | – | 0.19 (≈ 0.595 µM) | 0.05 (≈ 0.157 µM) | – | > 4000 | 0.05 (≈ 0.157 µM) | 0.19 (≈ 0.595 µM) | – | 1800 | 0.19 (≈ 0.595 µM) | 3.15 | 3.13 | 0.1 (≈ 0.313 µM)
CCn1cc(C(=O)O)c(=O)c2cc(F)c(N3CCN(Cc4oc(=O)oc4C)CC3)cc21 | 93.3 | 1.56 (≈ 3.62 µM) | 20.3 | – | 0.19 (≈ 0.44 µM) | 0.1 (≈ 0.232 µM) | – | > 4000 | 0.1 (≈ 0.232 µM) | 0.39 (≈ 0.904 µM) | 6.16 | 5700 | 0.39 (≈ 0.904 µM) | 1.93 | 1.93 | 0.2 (≈ 0.464 µM)
